Active and inactive are the calls of the source. No cut-off for these calls is given here.

Consider two compounds from ChEMBL document CHEMBL1144493, “Synthesis and biological evaluation of dihydrofuran-fused perhydrophenanthrenes as a new anti-influenza agent having novel structural characteristic” (Bioorg Med Chem, 2007).

One series deals with MDCK. Kind of series: Cytotoxicity against MDCK cells at 100 uM by MTT assay. Format: cell-based, Canis lupus familiaris. Conditions: dog. The method in brief: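 Subconfluent MDCK cells (10⁴ cells/well) were exposed for 24 h to compound at 100 or 200 µM in MEM with 2% FBS; control was 1% DMSO. MTT was then added and OD read at 570 nm. Values are mean ± SD of three measurements.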
In general terms: Tetrazolium dyes change colour on reduction, which living cells bring about.

In series [1] the test system is Influenza A virus. Kind of series: Antiviral activity against influenza virus A virus A/PR/8/34 (H1N1) at 100 uM. Format: functional, organism-based. The method in brief:
(§1)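 PBS-washed confluent MDCK monolayers were inoculated with virus in serum-free MEM and adsorbed for 45 min at room temperature. They were then cultured in agar medium with drug at 100 µM or 1% DMSO as control. Results are percent of control, mean ± SD of three experiments. Drug stocks were in DMSO, final DMSO <1%.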

Series [2] concerns Influenza A virus. Kind of series: Antiviral activity against influenza A virus A/USSR/92/77 (H1N1) at 100 uM. Format: functional, organism-based. In a few lines:
as §1

For series [3], the system named is Influenza A virus. Description: Antiviral activity against influenza A virus A/NWS/33 (H1N1) at 100 uM. Format: functional, organism-based. In a few lines:
as §1

For series [4], the system named is Influenza A virus. Kind of series: Inhibition of influenza A virus A/Aichi/2/68 virus proliferation in MDCK cells. Format: functional, organism-based.
Series [5] has as its system Influenza B virus. Description: Antiviral activity against influenza B virus B/Lee at 100 uM. Format: functional, organism-based. The method in brief:
as §1

Series [6] has as its system Influenza B virus. Description: Antiviral activity against influenza B virus B/Singapore/222/79 at 100 uM. Format: functional. The method in brief:
as §1

For series [7], the system named is Influenza A virus. Kind of series: Inhibition of influenza A virus A/Aichi/2/68 proliferation in MDCK cells at 10 uM relative to control. More on the design: scale not given: the % may be the effect or the level left. Format: functional.
Series [8] relates to Influenza A virus. Description: Anti-influenza activity against influenza A virus A/Aichi/2/68 in MDCK cells administered at 100 uM within 1 hrs post infection. Format: functional, organism-based. In a few lines: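 MDCK cells were infected with A/Aichi/2/68 (H3N2) under drug-free conditions and then given drug at 100 µM after delays of 0–10 h at 37 °C. The paper describes a one-step growth design at MOI 5 PFU/cell with 1-h drug treatment. Virus yield was measured by plaque titration after 24 h total, as % of 1% DMSO control, mean ± SD of three experiments.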

Take `CC(C)C(Oc1ccc2c(c1)C[C@H]1OC=C3[C@H]1[C@@]2(C#N)CCCC31OCCO1)(C(C)C)C(C)C`: the Activity result was “Not Active” with MDCK, “Dose-dependent effect” in the series on Influenza A virus [4] and 30% in the series with Influenza A virus [7]. Further, the result in the series with Influenza A virus [1], in the series on Influenza A virus [2], with Influenza A virus [3], in the series on Influenza B virus [5] and in the series on Influenza B virus [6] was Active.
For the compound `N#C[C@]12CCC3(OCCO3)C3=CO[C@H](Cc4cc(OC(F)(F)F)ccc41)[C@@H]32`, the Activity result with MDCK is “Not Active”; in the series with Influenza A virus [4] it was “Dose-dependent effect”; with Influenza A virus [7], 30%. The result in the series on Influenza A virus [1], in the series on Influenza A virus [2], with Influenza A virus [3], in the series on Influenza B virus [5], in the series with Influenza A virus [8] and with Influenza B virus [6] was Active.
